Reference: ChEMBL document CHEMBL4513216, “Probing the Open Global Health Chemical Diversity Library for Multistage-Active Starting Points for Next-Generation Antimalarials” (ACS Infect Dis, 2020)

Test: Toxicity liver stage against HepG2, at 10uM
Type: cell-based
Design: test concentration 10 uM, cell line HepG2-A16-CD81EGFP
Settings: human, HepG2-A16-CD81EGFP cells; read-out: INHIBITION
Procedure, shortened: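 Uninfected HepG2-A16-CD81EGFP cells, 3 × 10^3 per well, 1536-well, plated on prespotted compound at 10 μM final, parasite-free screening media added to match infected plates; puromycin 10 μM positive, DMSO 0.5% negative; run in parallel with 48 h PbLuc assay at 37 °C, 5% CO2; viability by CellTiter-Glo luminescence, normalized to controls.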

SMILES	cytotoxicity at 10 µM [%]
CC1CCc2c(c3ccccc3[nH]c2=O)O1 (stereo unspecified)	-8.41
O=C1N[C@@H]2CCN(C(=O)C3CCCC3)[C@@H]2C(=O)N1c1ccc(F)cc1	-1.1
Cc1nn2cnnc2c(C)c1CCC(=O)Nc1nc2c(s1)CCC2	-0.674
Cc1cc(C(=O)Nc2nc3c(s2)CN(S(=O)(=O)C2CC2)CC3)c(C)o1	22.7
CC(=O)OC1CN(c2nc3c(Cl)cccc3s2)C1	-0.745
CCN1CCC2(CN(C(C)=O)CC23CCN(C(=O)N(C)C)CC3)C1=O (stereo unspecified)	4.88
CC(=O)N1CCC2(CCCN(S(=O)(=O)c3ccccc3)C2)C1 (stereo unspecified)	0.169
Cc1ccc2c(c1)C1(CCNCC1)CC2N1CCOCC1 (stereo unspecified)	-134
CCc1cnc(NC2CCc3c(ccc(=O)n3C)C2)nc1 (stereo unspecified)	-125
CC(=O)N1CC2(CCN(C(=O)CO)CC2)c2cc(C)ccc21	9.37
CC(=O)N1CCO[C@@H]2CN(C(=O)c3ccc4ccccc4c3)CC[C@@H]2C1	1.35
COCC1c2nnn(CC3CC3)c2CCN1C(=O)c1cccn1C (stereo unspecified)	-133
CS(=O)(=O)N[C@@H]1CN(Cc2ccccc2)C[C@@H]2CCCO[C@@H]21	2.58
O=C(c1cnccn1)N1CCN2C[C@H](OCC3CC3)C[C@H]2C1	2.92
NC(=O)c1c(NC(=O)C2CCCO2)sc2c1CCc1ccccc1-2 (stereo unspecified)	0.794
Cc1c(C2CC(=O)Nc3c2cnn3C(C)(C)C)cnn1C (stereo unspecified)	-2.89
Cn1cc(CN2CC[C@H]3OCC[C@@H](C(=O)N4CCCCO4)[C@@H]3C2)cn1	-2.1
CSc1nc2ccsc2c(=O)n1CC(=O)NC1CCCC1	0.297
Cc1noc(C)c1-c1cccc(C2CCCNC2)n1 (stereo unspecified)	-12.3
Cc1noc(C)c1-c1nc(NCCN(C)C)ncc1-c1cnccn1	-9.03
Cc1nc(C)c(C(=O)N2CCC(O)(Cn3ccc4ccncc43)CC2)s1	-21.7
COCCN1CCCC(CCCc2ccccn2)(C(N)=O)C1 (stereo unspecified)	-16
COc1ccc(C)cc1C1(CNc2cncc(Cl)n2)CCOCC1	7.07

SMILES	cytotoxicity at 10 µM [%]
CC(C)COCCC(=O)Nc1cc(-n2nnnc2C2CC2)ccc1F	7.57
O=C(NCc1nnc2n1CCC2)c1cccc(Br)c1	-0.115
CC(C)c1nsc(N2CCn3c(nnc3-c3ccccc3)C2)n1	-13.9
CN(C)Cc1ccc(C(N)=O)cc1NC(=O)c1cccc(C#N)c1	1.12
O=S(=O)(NCCCn1cncn1)c1ccc2c(c1)CCC2	3.03
Cc1ccc2cccc(C(=O)NCCOCC3CC3)c2n1	-20.3
COC(=O)c1cccc(S(=O)(=O)NCC(c2ccco2)N2CCCC2)c1 (stereo unspecified)	-1.74
CC(C)(C)c1noc(CCCC(=O)N2CCNC(=O)C2)n1	-4.28
NC(=O)NC1CCN(Cc2ccc3c(c2)CCC3)CC1	-3.19
O=C1CN(C(=O)c2cc3ccc(Br)cc3[nH]2)CCN1	0.549
O=C(CNC(=O)C1CC1)NCc1ccc(Cl)s1	-3.12
Cc1sc(-c2ccco2)nc1C(=O)N(CC(N)=O)C1CCCC1	-2.64
O=C(NCCN1CCOCC1)c1cc(-c2ccccc2Cl)[nH]n1	-4.02
Cc1cc(C)n(CC2CCCN2CC(=O)Nc2nnc(C)s2)n1 (stereo unspecified)	5.29
Cn1c(C(=O)N2CCC(CC(N)=O)CC2)c(Cl)c2ccccc21	18.7
CC(NC(=O)N(C)Cc1ccsc1)c1nncn1C (stereo unspecified)	-4.02
COc1ccc(CC(=O)NCCNS(=O)(=O)c2ccc(C)cc2)cc1	-143
CC(C)OCCC(=O)Nc1c(-c2ccc(F)cc2)ncn1C	-3.41
Cc1[nH]c(=O)sc1S(=O)(=O)N1CCCC1C(=O)NCc1ccsc1 (stereo unspecified)	2.78
Cc1cc(N2CCCCC2Cn2nc(C)cc2C)n2ncnc2n1 (stereo unspecified)	-1.38
COCCc1noc(CN2CCCc3cccc(OC)c32)n1	5.52
CC(Sc1n[nH]c(-c2ccc3c(c2)CCC3)n1)C(N)=O (stereo unspecified)	-0.665
CC(C)c1nccn1CCC(=O)N1CCCC1c1cccn1C (stereo unspecified)	-6.66

SMILES	cytotoxicity at 10 µM [%]
COC(=O)c1ccc(CNC(C)c2ccc(S(C)(=O)=O)cc2)cc1 (stereo unspecified)	5.21
CCCNC(=O)c1[nH]nc(C2CC2)c1Br	-0.587
CN1CC(C(=O)NCCc2ccc(Br)cc2F)CC1=O (stereo unspecified)	2.43
COCC(=O)N1CCC(Nc2ccnc3ccc(Cl)cc23)CC1	5.78
Cc1nc(COc2ccc(S(=O)(=O)N(C)C)cc2)sc1C	-1.13
Cc1nc2ccccc2n1CCNCc1cccc(O)c1	-3.89
CN(CC1CC1)C(=O)Cc1csc(-c2ncccn2)n1	4.56
COc1ncccc1NC(=O)N1CCC(CN2CCOCC2)CC1	-6.78
CSCC(C)(O)CNC(=O)c1ccc(Br)cc1F (stereo unspecified)	0.537
Cn1cc(CN(Cc2ccccc2)CC(O)c2cccs2)cn1 (stereo unspecified)	-8.59
O=C(CC1COCCN1)N1CCC2(CCc3ccccc32)CC1 (stereo unspecified)	-148
CC(C)Cc1cn(C2CCN(C(C)CCn3cccn3)CC2)nn1 (stereo unspecified)	-1.8
COc1ccc(-n2cc(CCO)cn2)cc1C	-12.4
CCN(C)C[C@@H]1CN(Cc2cnc3c(S(C)(=O)=O)cnn3c2)C[C@@H]1CO	-4.99
C[C@@H]1CN(C(=O)CCc2cnn(C)c2)CC[C@@]1(O)C1CCOCC1	-0.872
CC1(c2ccccc2)CCC(=O)N(CCN2CCCOC2=O)C1 (stereo unspecified)	-3.99
COCCCC1(CO)CCCN(Cc2ccc(F)c(OC)c2)C1 (stereo unspecified)	-142
Cn1cc(CN(C/C=C/c2ccccc2)C2CC2)cn1	-10.1
COCCN1CCN(C(=O)c2ccc(C)cc2F)[C@H]2CS(=O)(=O)C[C@H]21	-11.4
CC(C)SCC(=O)N1CCCn2nc(C(=O)Nc3ccccc3)cc2C1	3.19
CCC(CC)n1nc(C)cc1NC(=O)C1CCCO1 (stereo unspecified)	-0.951
CCCNC(=O)N1CCc2ccc(S(=O)(=O)N3CCCC3)cc2C1	-12.3
COc1cccc(OCc2cc(C(=O)N3CC(O)C3)n[nH]2)c1	2.81

SMILES	cytotoxicity at 10 µM [%]
Cc1nn(C)c2ncnc(NCc3nncn3C3CCCCC3)c12	-10.2
O=C(c1cccs1)N1CC(Oc2ccccc2Cl)C1	6.89
COc1cccc(OC2CN(C(=O)c3c(C)noc3C)C2)c1	7.79
Cc1nc2c(c(=O)n1C)CN(C(=O)C1CCCN(C3CCCC3)C1)C2 (stereo unspecified)	-8.67
Cc1cccc(C(C(=O)NCCCc2ccccn2)N(C)C)c1 (stereo unspecified)	-7.16
OCC1(O)CCN(Cc2ccc(-c3cc[nH]n3)s2)CC1	-135
COc1ccc(OC)c(NC(=O)c2cc3c([nH]c2=O)CCCC3=O)c1	-0.607
COc1ccc(-c2ccccc2CN)c(OC)c1	7.35
Cc1nnc2ccc(N3CCN(CCc4ccccn4)CC3)nn12	-8.76
COC(=O)CNC(=O)c1sc(-c2ccc(Cl)s2)nc1C	-5.63
Cc1ccc(CCC(=O)N2CCOCC2c2ncon2)c(C)c1 (stereo unspecified)	-6.76
N#Cc1ccc(CS(=O)(=O)NC(=O)COc2ccc3c(c2)CCC3)cc1	1.13
COc1cccc(-n2nnc(C(=O)N3CCCC(C)C3)c2C)c1 (stereo unspecified)	-5.33
CCn1nc2c(cc1=O)CN(Cc1nc(-c3cccnc3)no1)CC2	-5.86
Fc1ccccc1-c1nc(CNCCn2cccn2)cs1	-9.53
c1ncn(CC2CCCCN2Cc2csc(-c3ccsc3)n2)n1 (stereo unspecified)	-2.48
Cc1nc(CSCCC(=O)NCc2ccc(N(C)C)cc2)cs1	-14.2
COc1ccccc1CNC(=O)N1CCN(Cc2cc(C)on2)CC1	-9.07
COCCOc1cc(C)ccc1NC(=O)N(C)Cc1cnn(C)c1	-9.5
CCOc1ccc(C(=O)N2CCCC(n3ccnc3C)C2)cc1OC (stereo unspecified)	-6.7
COCCc1noc(CN2CC(n3nc(C)cc3C)C2)n1	-1.76
c1cnn(CCN2CCOC(Cn3cccn3)C2)c1 (stereo unspecified)	-10.3
CCN(Cc1ccc(F)c(F)c1)Cc1nc2c(cnn2C)c(=O)[nH]1	-4.18

SMILES	cytotoxicity at 10 µM [%]
CCn1cc(CN2CCCN(C(=O)c3ccccc3C)CC2)cn1	-5.65
COc1c(C2CCCN2C(=O)c2ccc(N(C)C)nn2)c(C)nn1C (stereo unspecified)	-13.7
Cc1nc(C)c(C(=O)N2CCCN(Cc3cnn(C)c3)CC2)s1	-9.58
O=C(c1ccccn1)N1CCCN(Cc2nnc(C3CC3)o2)CC1	5.25
CC(C)(C)c1cc(C(=O)NCCn2nc3ccccn3c2=O)[nH]n1	-29.5
CC(C)(C)c1cn2nc(N3CCCCC3Cn3cncn3)sc2n1 (stereo unspecified)	-4.61
COCCNC(=O)[C@H]1C[C@@H]2CCN(c3ncccn3)C[C@H]2O1	-17.1
Cc1occc1C(=O)N1CCC2(CCCN(Cc3nccs3)C2)C1 (stereo unspecified)	-3.32
Fc1ccc(COCC2CCN(Cc3ccccn3)CC2)cc1	-2.67
Cc1nc(CO[C@@H]2CN(Cc3nccs3)[C@@H]3COC[C@@H]32)cs1	-3.03
Cc1ccc2c(c1)C(N(C)C)CC21CCN(CCO)CC1 (stereo unspecified)	3.62
O=C(c1ccccn1)N1CCC2(CC1)C(=O)Nc1ccccc12	-145
CCN1CCOCC2(CCCN(C(=O)c3ccccc3F)C2)C1 (stereo unspecified)	-4.9
Clc1ccccc1OCCc1cc(C2CCNC2)n[nH]1 (stereo unspecified)	-32.9
O=C(c1ccccn1)N1CC[C@H]2[C@H]1CCN2S(=O)(=O)C1CC1	-123
CN(C)CCN1CCO[C@H]2CN(Cc3cnn(C)c3)C[C@H]21	1.82
O=C1Nc2ccccc2C12CCN(Cc1nccs1)CC2	-0.243
c1ccc(N2CCC3(CCCN(c4ncccn4)C3)C2)nc1 (stereo unspecified)	-133
Cc1noc(C)c1CN1C(=O)[C@@H]2CC[C@H]1CN(Cc1cscn1)C2	0.854
